Experimental data reported in PMC11842988 (Journal for Immunotherapy of Cancer, 2025).
“Also recorded” adds a separate entry of the source.

Legend:
[1] = test system: TAAp-specific CD8+ T cells, A2/DR1 mice; assay type: in vivo, mouse; conditions: for TAAp-specific IFN-γ response after OMP immunization: ex vivo restimulation with TAAp; for TAAp-specific response, OMP versus TAAp immunization: figure 2F
Procedure, shortened: (§1)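 HLA-A2/DR1 transgenic mice primed day 0, boosted day 14, s.c., with class I peptide (5, 30 or 95 nmol) plus UCP2 helper (30–100 µg) in Montanide ISA 51 VG (50:50). Spleens taken day 21 post-prime, or day 30 in the tumour study; RBCs lysed. 2×10^5 splenocytes/well restimulated ~20 h with 10 µM peptide at 37°C. PMA/ionomycin and EZH2-B2 controls. Media background subtracted; IFN-γ spots per 10^6 T cells.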

OMP-loaded T2 cells = test: Cytotoxicity of sorted TAAp-specific T cells on OMP-loaded T2 cells; assay type: cell-based, human; conditions: 24 h, EZH2-loaded T2 as control
Procedure, shortened: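 Patient PBMCs stimulated 12 days in vitro with the three-peptide OMP pool. TAAp-tetramer+ CD8+ T cells sorted, then expanded on anti-CD3/CD28 activator with IL-2 (50 U/mL), IL-7, IL-15 and IL-21. CellTrace Violet-labelled T2 cells co-cultured with these T cells, peptide (OMP or EZH2 control) and β2-microglobulin at 37°C for 24 h in 50% RPMI/50% X-vivo 15. Media-only control. CD8 and near-IR live/dead stains; duplicates.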

patient CD8+ T cells = test: Intracellular cytokine staining; assay type: cell-based, human; conditions: for Cytokine levels after restimulation (ICS): post-IVS with OMPs
Procedure, shortened: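 Patient PBMCs expanded 12 days in vitro with the three-peptide bacterial pool (1 µg/mL each, added day 1) in IMDM/10% human serum/β-ME. IL-2 (2 ng/mL) added on day 3 and again on days 5, 7 and 9. Cells then restimulated with the indicated peptides. Intracellular IFN-γ, TNF, IL-2, CD154 and CD107a reported as % positive T cells.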

[2] = test system: antigen-specific CD8+ T cells in patient PBMCs; test: Tetramer staining of patient PBMCs after 12 days IVS with OMPs; assay type: cell-based, human; conditions: patients, EO2401
Procedure, shortened: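 Thawed patient PBMCs (2.5–3.5×10^6/well) rested 24 h, then given the OMP pool (1 µg/mL each) on day 1. IL-2 (2 ng/mL) added from day 3, with splits and feeds; harvested day 12. Stained 30 min at RT with separate OMP and TAAp tetramer mixes (2.5 µg/mL each), or matched pairs for cross-reactivity. Then CD4/CD8/CD14/CD19 and Zombie Aqua, 20 min 4°C. ≥600,000 cells acquired; % of live CD8+.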

[3] = test system: antigen-specific CD8+ T cells in patient PBMCs; test: Tetramer staining of patient PBMCs ex vivo; assay type: cell-based, human
[4] = test system: OMP-/TAAp-specific CD8+ T cells in HD PBMCs; assay type: cell-based, human; conditions: HLA-A2+ HD PBMCs after IVS with OMPs; average unless stated
Procedure, shortened: (§2)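 HLA-A*02:01 donor PBMCs pulsed 24 h with OMPs (10 µM), CD137-enriched, expanded 8 days on anti-CD3/CD28 with IL-2/7/15/21. Restimulated every 10 days with mitomycin C-treated T2 cells loaded with peptide and β2-microglobulin. Antigen-specific frequency measured by CD8 plus pMHC tetramer staining. Per-donor cross-reactivity (%) computed from the TAA-specific and OMP-specific CD8+ percentages.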

[5] = test system: SARC-A2-hCD20-GFP sarcoma cells; test: Tumor protection model, SARC-A2-hCD20-GFP sarcoma in A2/DR1 mice; assay type: in vivo, mouse; conditions: OMP72 prime-boost, 0.5×10^6 SARC-A2-hCD20-GFP cells s.c., n=8 mice
Procedure, shortened: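 A2/DR1 mice given the prime-boost regimen (days 0 and 14). On day 21 post-prime, 0.5×10^6 SARC-A2-hCD20-GFP or SARC-A2-GFP sarcoma cells in PBS injected s.c. in the right flank; naïve mice as controls. Tumours measured by caliper twice weekly over 30 days (mm2). Endpoint at ≥300 mm2; n=8 per group.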

[6] = test system: human CD20 on SARC-A2-hCD20-GFP cells; test: hCD20 expression of tumor cells at day 30; assay type: in vivo, mouse; conditions: OMP72-immunized mice still bearing tumors, day 30, n=4
[7] = test system: OMP-specific CD8+ T cells, A2/DR1 mice; test: IFN-γ ELISpot of splenocytes from immunized A2/DR1 mice, restimulation with OMP; assay type: in vivo, mouse; conditions: ELISpot day 30
Procedure, shortened: as §1

[8] = test system: splenocytes pulsed with OMPs; test: In vivo cytotoxicity in humanized HLA-A2 mice, OMP-pulsed splenocytes; design: species or system mouse; conditions: online supplemental figure 2
Procedure, shortened: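 Immunised A2/DR1 mice challenged i.v. 6 days post-boost; naïve mice received the same cells. Splenocytes from unimmunised syngeneic donors were pulsed with individual peptides (bright dye) and mixed 1:1 with unpulsed cells (dim dye). Read out 20 h later by flow cytometry. Specific lysis (%) = (% targets in naïve − % in immunised)/% in naïve × 100.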

[9] = test system: OMP-specific CD8+ T cells in HD PBMCs; test: Prevalence of OMP-specific CD8+ T cells in healthy donors; assay type: cell-based, human
Procedure, shortened: as §2

FLAFVPLQL [OMP65]
TAAp-specific IFN-γ response after OMP immunization [1]: > 5,000 SFU | TAAp-specific response, OMP versus TAAp immunization [1]: superior immunogenicity

FLPFGFILPV [OMP16]
TAAp-specific IFN-γ response after OMP immunization [1]: < 2,000 SFU | TAAp-specific response, OMP versus TAAp immunization [1]: superior immunogenicity | Killing of OMP-loaded T2 cells by corresponding TAAp-tetramer+ T cells (OMP-loaded T2 cells): specifically killed | Cytokine levels after restimulation (ICS) (patient CD8+ T cells): stronger cytokine levels | OMP-specific T cells also recognizing the matched TAAp [2]: 1%

FMLGEFLKL [OMP17]
TAAp-specific IFN-γ response after OMP immunization [1]: > 5,000 SFU | TAAp-specific response, OMP versus TAAp immunization [1]: superior immunogenicity | Killing of OMP-loaded T2 cells by corresponding TAAp-tetramer+ T cells (OMP-loaded T2 cells): specifically killed | BIRC5-specific CD8+ T cells of total circulating CD8+ T cells ([3]; Patient #1): more than 20% | Tetramer+ T cells of total circulating CD8+ T cells, week 44 ([3]; Patient #1, ex vivo, week 44): 3.27% | Tetramer+ T cells of total circulating CD8+ T cells, week 88 ([3]; Patient #1, ex vivo, week 88): 17.4% | Tetramer+ T cells of total circulating CD8+ T cells, week 100 ([3]; Patient #1, ex vivo, week 100, listed as EO2317): 32% | Cross-reactivity OMP/TAAp in healthy donor CD8+ T cells [4]: above 66% | Simultaneous cytokine production on restimulation (polyfunctionality) (patient CD8+ T cells; Patient #1, weeks 88 and 100): IFN-γ, TNF-α and CD107a simultaneously | Cytokine levels after restimulation (ICS) (patient CD8+ T cells): stronger cytokine levels | OMP-specific T cells also recognizing the matched TAAp [2]: 80%

ALNPELLAL [OMP12]
TAAp-specific response, OMP versus TAAp immunization [1]: superior immunogenicity | Cross-reactivity OMP/TAAp in healthy donor CD8+ T cells [4]: above 66%

FLYDVRTYL [OMP10]
Cross-reactivity OMP/TAAp in healthy donor CD8+ T cells [4]: below 33%

LMDLSTTEV [OMP18]
TAAp-specific IFN-γ response after OMP immunization [1]: < 2,000 SFU | Killing of OMP-loaded T2 cells by corresponding TAAp-tetramer+ T cells (OMP-loaded T2 cells): specifically killed | Cross-reactivity OMP/TAAp in healthy donor CD8+ T cells [4]: below 33% | Cytokine levels after restimulation (ICS) (patient CD8+ T cells): stronger cytokine levels | OMP-specific T cells also recognizing the matched TAAp [2]: around 20%

AMNSLSLYI [OMP72]
Tumor protection after immunization [5]: half of the A2/DR1 mice; also recorded: could induce protection against CD20-expressing tumor cells | Tumor cells with loss of CD20 surface expression in non-controlled tumors [6]: 99% | OMP72-specific IFN-γ-producing cells in responsive versus non-responsive mice [7]: comparable levels | Individual OMP-specific CTL activity [8]: negligible

YIFEHPETA [OMP64]
TAAp-specific IFN-γ response after OMP immunization [1]: < 2,000 SFU | Cross-reactivity OMP/TAAp in healthy donor CD8+ T cells [4]: below 33% | Prevalence of OMP-specific CD8+ T cells in HLA-A2+ PBMC samples [9]: 67% | Individual OMP-specific CTL activity [8]: lower

LMFGAPALV [OMP66]
TAAp-specific IFN-γ response after OMP immunization [1]: > 5,000 SFU | TAAp-specific response, OMP versus TAAp immunization [1]: superior immunogenicity

SLPDRILTV [OMP11]
Cross-reactivity OMP/TAAp in healthy donor CD8+ T cells [4]: below 33%

LLFGAPALL [BAFF-R77-85, reference compound]
TAAp-specific response, OMP versus TAAp immunization [1]: weaker when mice were immunized with TAAps than with their mimic OMPs
